Measurements as given in ChEMBL document CHEMBL3817787, “Lead Optimization of 2-Phenylindolylglyoxylyldipeptide Murine Double Minute (MDM)2/Translocator Protein (TSPO) Dual Inhibitors for the Treatment of Gliomas” (J Med Chem, 2016).
Calls of active or inactive are those of the source. No cut-off for these calls is given here.

What was measured:
[1] = target: Translocator protein (Rattus norvegicus) (UniProt P16257); assay: (§1) Displacement of [3H]PK11195 from TSPO in rat kidney mitochondrial membrane after 90 mins by liquid scintillation counting method; format: cell membranes
Sequence of Translocator protein (Rattus norvegicus) (P16257 whole entry, looked up): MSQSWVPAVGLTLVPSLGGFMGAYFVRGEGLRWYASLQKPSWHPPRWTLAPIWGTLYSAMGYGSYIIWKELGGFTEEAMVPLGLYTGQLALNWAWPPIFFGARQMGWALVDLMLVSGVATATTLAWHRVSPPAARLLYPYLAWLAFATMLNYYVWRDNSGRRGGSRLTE
In short: (§2)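 TSPO binding by radioligand displacement of the TSPO-selective [3H]PK11195 across a concentration range; Ki derived.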

Translocator protein = Translocator protein (Rattus norvegicus, UniProt P16257); assay: as §1; format: cell membranes; in short: as §2
Sequence of Translocator protein (P16257 whole entry, looked up): as above

[2] = Antiproliferative activity against human U87MG cells expressing wild type p53 after 48 hrs by MTS assay; conditions: U-87 MG
[3] = Antiproliferative activity against human U343MG cells expressing wild type p53 after 48 hrs by MTS assay; conditions: U-343MG
T98G = assay: Growth inhibition of human T98G cells expressing p53 mutant after 48 hrs by MTS assay relative to control; format: functional
In short: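 Wild-type p53 U87MG and U343MG cells and mutant-p53 T98G cells were treated with a range of compound concentrations, using the same protocol for each line. Viability was read by MTS assay, and the 48 h treatment with 100 nM–10 µM is stated for U87MG. Results are given as percent inhibition or viable cells versus control, with IC50 taken from concentration–response curves.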

Homo sapiens = organism: Homo sapiens; assay: Growth inhibition of human U87MG-derived CSC at 100 uM after 7 days by MTS assay relative to control; format: functional
In short: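 Glioma CSC viability measured after 24 h and after prolonged (seven-day) exposure, at concentrations up to 100 µM; CSC depletion expressed versus control.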

[4] = Growth inhibition of human U87MG cells at 50 uM after 72 hrs by MTS assay relative to control; format: functional, U-87MG ATCC; conditions: U-87 MG, read-out: GI
In short: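 U87MG cells were exposed to temozolomide (50 µM) alone or combined with 100 nM dual inhibitor for at least 72 h. Viability was measured and expressed as reduction relative to untreated control.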

[5] = Antiproliferative activity against human MSC at 10 uM after 48 hrs by MTS assay
In short: (§3)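 Non-tumoural human mesenchymal stem cells exposed to 100 nM-10 µM for 48 h; viability read by MTS assay.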

[6] = Antiproliferative activity against human MSC at 0.01 to 10 uM after 48 hrs by MTS assay; conditions: in the assay text read “0.1 to 10 uM” for “0.01 to 10 uM”; in short: as §3

inhibition [1] | Ki (Translocator protein) [nM] | SMILES | IC50 [2] [µM] | IC50 [3] [µM] | growth inhibition (GI) (T98G) | growth inhibition (GI) (Homo sapiens) [%] | inhibition of growth at 50 µM [4] [%] | Activity [5] | Activity [6]
Dose-dependent effect | 783 | CC[C@H](C)[C@H](NC(=O)[C@@H](NC(=O)C(=O)c1c(-c2ccccc2)[nH]c2ccccc12)C(C)C)C(=O)OC |  |  |  |  |  |  | 
Dose-dependent effect | 1000 | CC[C@H](C)[C@H](NC(=O)C(=O)c1c(-c2ccccc2)[nH]c2ccccc12)C(=O)N[C@H](C(=O)OC)[C@@H](C)CC |  |  |  |  |  |  | 
Dose-dependent effect | 365 | COC(=O)[C@H](CC(C)C)NC(=O)[C@@H](NC(=O)C(=O)c1c(-c2ccccc2)[nH]c2ccccc12)C(C)C |  |  |  |  |  |  | 

Further lines, the molecule ahead of its results:

SMILES | inhibition [1] | Ki (Translocator protein) [nM] | IC50 [2] [µM] | IC50 [3] [µM] | growth inhibition (GI) (T98G) | growth inhibition (GI) (Homo sapiens) [%] | inhibition of growth at 50 µM [4] [%] | Activity [5] | Activity [6]
COc1ccc(C2=NC(c3ccc(Cl)cc3)C(c3ccc(Cl)cc3)N2C(=O)N2CCNC(=O)C2)c(OC(C)C)c1 (centres undefined) |  |  | 6.5 | 12.6 | inactive | 45 |  |  | 
Cn1nnc2c(C(N)=O)ncn2c1=O [TEMOZOLOMIDE] |  |  |  |  |  |  | 55 |  | 
CCOC(=O)[C@H](Cc1ccccc1)NC(=O)[C@H](CC(C)C)NC(=O)C(=O)c1c(-c2ccccc2)[nH]c2ccccc12 | Dose-dependent effect | 430 | 2.6 | 2.1 | inactive | 65 |  | Toxic | Non-toxic
